Test results as given in article PMC5858514 (Theranostics, 2018).

Legend:
[1] = test system: MDA-MB-231, OVCAR3, and U87MG cell lines; assay: Cell viability MTT assay, three tumor cell lines stated together; format: cell-based, human; settings: maximum / at the highest dose
Procedure, shortened: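 MTT viability assay. Cells at 5 × 10^3 per well, kept at 37 °C, 5% CO2 with 10% FBS: MDA-MB-231 in L-15, OVCAR3 and 293T in DMEM, U87MG in MEM. Test compound from 3 pM to 1.6 nM for 24 h, six replicates. MTT (5 mg/mL stock) added for 4 h, medium replaced with DMSO, absorbance read at 490 nm.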

U87MG cells = assay: Apoptosis study, Annexin V-FITC/PI flow cytometry; format: cell-based, human; settings: 24 h
Procedure, shortened: (§1)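 Annexin V-FITC/PI apoptosis assay. Media: MDA-MB-231 in L-15, OVCAR3 in DMEM, U87MG in MEM; all with 10% FBS, 37 °C, 5% CO2. Cells in 6-well plates got 200 μL of 1 mg/mL test compound for 24 h, then two PBS (pH 7.4) washes. Binding buffer, propidium iodide and Annexin V-FITC were added before flow cytometry. Q2 was early apoptotic and Q4 late apoptotic; Q2+Q4 was taken as […].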

OVCAR3 cells = assay: Apoptosis study, Annexin V-FITC/PI flow cytometry; format: cell-based, human; settings: OVCAR3, 24 h
Procedure, shortened: as §1

MDA-MB-231 cells = assay: Apoptosis study, Annexin V-FITC/PI flow cytometry; format: cell-based, human; settings: MDA-MB-231, 24 h
Procedure, shortened: as §1

MDA-MB-231 tumor = assay: In vivo antitumor activity; parameters: species or system mice; settings: three i.v. injections every other day, 6 mg/kg PTX equivalent
Procedure, shortened: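 Female BALB/c nude mice were fed a folate-deficient diet for 6 days, then given MDA-MB-231 cells at the right axillary fossa. Treatment began at tumor volumes of 80–150 mm3, n = 5 per group, with a PBS (pH 7.4) control. Dosing was 6 mg/kg PTX equivalent by tail vein, three injections every other day. Tumor volume was measured every other day. Excised tumors were assayed for CD46 protein.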

[2] = Toxicity in the therapy study: body weight and histopathology; format: in vivo, mice
Procedure, shortened: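 Female nude mice bearing MDA-MB-231 tumors, n = 5 per group with a PBS (pH 7.4) control. They received 6 mg/kg PTX equivalent i.v. by tail vein, three doses every other day. Body weight was recorded every other day. Liver and kidneys were excised for pathology.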

In the case of `CC(=O)O[C@H]1C(=O)[C@@]2(C)[C@H]([C@H](OC(=O)c3ccccc3)[C@]3(O)C[C@H](OC(=O)[C@H](O)[C@@H](NC(=O)c4ccccc4)c4ccccc4)C(C)=C1C3(C)C)[C@]1(OC(C)=O)CO[C@@H]1C[C@@H]2O` [PTX, paclitaxel], the cell inhibition ratio [1] is reported as 63%, the “cells undergoing early apoptosis (Q2)” value (U87MG cells) is reported as 29.8% and the “late apoptotic cells (Q4)” value (U87MG cells) is reported as 3.1%. The “cells undergoing early apoptosis (Q2)” value (OVCAR3 cells) was 21.8%, the “late apoptotic cells (Q4)” value (OVCAR3 cells) was 2.5% and the “cells undergoing early apoptosis (Q2)” value (MDA-MB-231 cells) was 33.8%. For the same molecule, the “late apoptotic cells (Q4)” value (MDA-MB-231 cells) was 1.3%, the tumor volume inhibition (MDA-MB-231 tumor) was 41.04% and the “histopathological examination (H&E) of liver and kidneys / major organs” value ([2]; after treatment, compared with control group) was “no distinct pathologic changes”. The body weight loss ([2]; day 21 post initial treatment, 6 mg/kg i.v. x3) was 0.65 ± 0.02 g and the “change in body weight” value ([2]; over the study period, 6 mg/kg PTX equivalent i.v. x3) was “significant decrease”.
